Results as given in ChEMBL document CHEMBL1134066, “A new structural class of selective and non-covalent inhibitors of the chymotrypsin-like activity of the 20S proteasome” (Bioorg Med Chem Lett, 2001).

species: Homo sapiens; experiment: In vitro inhibitory concentration against Chymotrypsin-like activity of the purified human placenta 20S Proteasome; assay type: functional
Outline: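 Purified human placenta 20S proteasome; chymotrypsin-like activity measured by cleavage of the fluorogenic substrate Suc-Leu-Val-Tyr-AMC (AMC release). Trypsin-like (Boc-Leu-Arg-Arg-AMC) and post-glutamyl-peptide hydrolytic-like (Z-Leu-Leu-Glu-AMC) substrates were used for the parallel selectivity assays.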

IC50 [nM] | Structure (SMILES)
600 | COc1ccc(CN[C@@H](C(=O)N[C@H](C(=O)NCc2ccc(OC)cc2O)C(C)C)[C@H](O)[C@H](Cc2ccccc2)NC(=O)[C@@H](NC(=O)CCc2cccc(N)c2)C(C)(C)C)cc1
> 20000 | COc1ccc(CN[C@@H](C(=O)N[C@H](C(=O)NCc2ccc(OC)cc2OC)C(C)C)[C@H](O)[C@H](Cc2ccccc2)NC(=O)[C@@H](NC(=O)OCc2ccccc2)C(C)C)cc1
27000 | COc1ccc(CN[C@@H](C(=O)N[C@H](C(=O)NCc2ccc(OC)cc2O)C(C)C)[C@H](O)[C@H](Cc2ccccc2)NC(=O)[C@@H](NC(=O)OC(C)(C)C)C(C)(C)C)cc1
100 | COc1ccc(CN[C@@H](C(=O)N[C@H](C(=O)NCc2ccc(OC)cc2O)C(C)C)[C@H](O)[C@H](Cc2ccccc2)NC(=O)[C@@H](NC(=O)Cc2cccc3ccccc23)C(C)(C)C)cc1
500 | COc1ccc(CN[C@@H](C(=O)N[C@H](C(=O)NCc2ccc(OC)cc2O)C(C)C)[C@H](O)[C@H](Cc2ccccc2)NC(=O)[C@@H](NC(=O)OCc2cccc(C)c2)C(C)(C)C)cc1
72000 | COc1ccc(CN[C@@H](C(=O)N[C@H](C(=O)NCc2ccccc2O)C(C)C)[C@H](O)[C@H](Cc2ccccc2)NC(=O)[C@@H](NC(=O)OCc2ccccc2)C(C)(C)C)cc1

Continued, compound first:

Structure (SMILES) | IC50 [nM]
COc1ccc(CN[C@@H](C(=O)N[C@H](C(=O)NCc2ccc(OC)cc2O)C(C)C)[C@H](O)[C@H](Cc2ccccc2)NC(=O)[C@@H](NC(=O)OCc2cc(C)cc(C)c2)C(C)(C)C)cc1 | 1100
COc1ccc(CN[C@@H](C(=O)N[C@H](C(=O)NCc2ccc(OC)cc2O)C(C)C)[C@H](O)[C@H](Cc2ccccc2)NC(=O)[C@@H](NC(=O)OCc2cccc(N)c2)C(C)(C)C)cc1 | 600
COc1ccc(CN[C@@H](C(=O)N[C@H](C(=O)NCc2ccc(OC)cc2O)C(C)C)[C@H](O)[C@H](Cc2ccccc2)NC(=O)[C@@H](NC(=O)OCc2cccc3ccccc23)C(C)(C)C)cc1 | 2000
COc1ccc(CN[C@@H](C(=O)N[C@H](C(=O)NCc2ccc(OC)cc2O)C(C)C)[C@H](O)[C@H](Cc2ccccc2)NC(=O)[C@@H](NC(=O)OCc2ccccc2)C(C)(C)C)cc1 | 900
COc1ccc(CN[C@@H](C(=O)N[C@H](C(=O)NCc2ccc(OC)cc2O)C(C)C)[C@H](O)[C@H](Cc2ccccc2)NC(=O)[C@@H](NC(=O)OCc2ccccc2)C(C)C)cc1 | 3300
COc1ccc(CN[C@@H](C(=O)N[C@H](C(=O)NCc2ccc(OC)cc2O)C(C)C)[C@H](O)[C@H](Cc2ccccc2)NC(=O)[C@@H](N)C(C)(C)C)cc1 | 70000
